What was measured:
[1] = target: Epidermal growth factor receptor and ErbB2 (HER1 and HER2) (Homo sapiens, UniProt P04626+P00533); test: Inhibition of EGF-stimulated human umbilical vein endothelial cell proliferation; format: functional, cell-based
Procedure, shortened: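 Primary HUVECs (passage ≤3) seeded 2 × 10^3/well on collagen IV in minimal medium, 1% heat-inactivated FBS, 24 h; compound dilutions added with EGF 5 ng/mL; 48 h later 3H-thymidine 0.5 µCi, further 24 h. IC50 = concentration giving 50% less tritium incorporation than untreated EGF-stimulated cells, from dose-response curves.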

[2] = Compound was tested for its inhibitory effect on the proliferation of the colon adenocarcinoma cell line DiFi; conditions: Homo sapiens
[3] = target: Vascular endothelial growth factor receptor (Homo sapiens, UniProt P17948+P35916+P35968); test: Inhibition of VEGF-stimulated human umbilical vein endothelial cell proliferation; format: functional, cell-based
Procedure, shortened: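 HUVECs under passage 3, plated 2 × 10^3/well in minimal medium with 1% heat-inactivated FBS on collagen IV; after 24 h, VEGF 80 ng/mL and serial compound dilutions; 3H-thymidine pulse (0.5 µCi) at 48 h for 24 h. IC50 as concentration halving thymidine uptake relative to untreated VEGF-stimulated cells.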

[4] = target: Vascular endothelial growth factor receptor 2 (Homo sapiens, UniProt P35968); test: In vitro inhibition of Vascular endothelial growth factor receptor 2
Sequence of Vascular endothelial growth factor receptor 2 (P35968 whole entry): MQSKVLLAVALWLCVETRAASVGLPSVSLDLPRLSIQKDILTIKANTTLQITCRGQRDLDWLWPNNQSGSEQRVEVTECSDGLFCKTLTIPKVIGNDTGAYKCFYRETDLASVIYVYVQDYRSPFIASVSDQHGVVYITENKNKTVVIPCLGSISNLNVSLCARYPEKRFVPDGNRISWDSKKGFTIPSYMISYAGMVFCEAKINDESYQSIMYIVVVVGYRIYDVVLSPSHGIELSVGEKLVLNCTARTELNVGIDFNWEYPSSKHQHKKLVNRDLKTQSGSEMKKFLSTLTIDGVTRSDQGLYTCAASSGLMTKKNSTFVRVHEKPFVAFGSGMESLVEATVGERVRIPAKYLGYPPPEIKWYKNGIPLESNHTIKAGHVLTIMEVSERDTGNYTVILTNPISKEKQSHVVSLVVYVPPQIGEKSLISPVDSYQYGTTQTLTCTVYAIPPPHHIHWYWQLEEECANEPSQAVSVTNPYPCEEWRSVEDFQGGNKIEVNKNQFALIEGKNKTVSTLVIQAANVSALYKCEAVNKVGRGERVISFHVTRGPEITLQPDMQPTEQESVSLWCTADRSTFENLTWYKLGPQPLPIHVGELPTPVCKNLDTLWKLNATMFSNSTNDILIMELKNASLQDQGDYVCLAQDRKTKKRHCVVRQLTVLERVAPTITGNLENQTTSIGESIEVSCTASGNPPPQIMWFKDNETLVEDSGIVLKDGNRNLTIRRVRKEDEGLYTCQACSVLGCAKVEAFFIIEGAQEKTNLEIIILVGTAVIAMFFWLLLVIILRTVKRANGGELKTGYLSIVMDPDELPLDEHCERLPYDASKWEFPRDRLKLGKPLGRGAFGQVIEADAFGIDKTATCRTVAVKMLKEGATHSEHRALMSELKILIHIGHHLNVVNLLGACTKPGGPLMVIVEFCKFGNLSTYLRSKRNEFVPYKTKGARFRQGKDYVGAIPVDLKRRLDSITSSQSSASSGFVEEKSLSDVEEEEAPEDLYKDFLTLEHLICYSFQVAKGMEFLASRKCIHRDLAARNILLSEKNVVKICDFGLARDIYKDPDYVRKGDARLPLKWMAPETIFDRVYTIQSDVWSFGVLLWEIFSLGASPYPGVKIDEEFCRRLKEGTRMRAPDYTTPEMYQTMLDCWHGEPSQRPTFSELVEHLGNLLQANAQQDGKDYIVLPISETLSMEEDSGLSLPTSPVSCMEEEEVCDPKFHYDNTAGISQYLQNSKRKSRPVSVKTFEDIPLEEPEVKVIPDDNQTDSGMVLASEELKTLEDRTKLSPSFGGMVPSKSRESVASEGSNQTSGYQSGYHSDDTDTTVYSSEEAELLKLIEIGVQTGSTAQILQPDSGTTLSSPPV

[5] = target: Epidermal growth factor receptor (Homo sapiens, UniProt P00533); test: In vitro inhibition of Epidermal growth factor receptor
Sequence of Epidermal growth factor receptor (P00533 whole entry): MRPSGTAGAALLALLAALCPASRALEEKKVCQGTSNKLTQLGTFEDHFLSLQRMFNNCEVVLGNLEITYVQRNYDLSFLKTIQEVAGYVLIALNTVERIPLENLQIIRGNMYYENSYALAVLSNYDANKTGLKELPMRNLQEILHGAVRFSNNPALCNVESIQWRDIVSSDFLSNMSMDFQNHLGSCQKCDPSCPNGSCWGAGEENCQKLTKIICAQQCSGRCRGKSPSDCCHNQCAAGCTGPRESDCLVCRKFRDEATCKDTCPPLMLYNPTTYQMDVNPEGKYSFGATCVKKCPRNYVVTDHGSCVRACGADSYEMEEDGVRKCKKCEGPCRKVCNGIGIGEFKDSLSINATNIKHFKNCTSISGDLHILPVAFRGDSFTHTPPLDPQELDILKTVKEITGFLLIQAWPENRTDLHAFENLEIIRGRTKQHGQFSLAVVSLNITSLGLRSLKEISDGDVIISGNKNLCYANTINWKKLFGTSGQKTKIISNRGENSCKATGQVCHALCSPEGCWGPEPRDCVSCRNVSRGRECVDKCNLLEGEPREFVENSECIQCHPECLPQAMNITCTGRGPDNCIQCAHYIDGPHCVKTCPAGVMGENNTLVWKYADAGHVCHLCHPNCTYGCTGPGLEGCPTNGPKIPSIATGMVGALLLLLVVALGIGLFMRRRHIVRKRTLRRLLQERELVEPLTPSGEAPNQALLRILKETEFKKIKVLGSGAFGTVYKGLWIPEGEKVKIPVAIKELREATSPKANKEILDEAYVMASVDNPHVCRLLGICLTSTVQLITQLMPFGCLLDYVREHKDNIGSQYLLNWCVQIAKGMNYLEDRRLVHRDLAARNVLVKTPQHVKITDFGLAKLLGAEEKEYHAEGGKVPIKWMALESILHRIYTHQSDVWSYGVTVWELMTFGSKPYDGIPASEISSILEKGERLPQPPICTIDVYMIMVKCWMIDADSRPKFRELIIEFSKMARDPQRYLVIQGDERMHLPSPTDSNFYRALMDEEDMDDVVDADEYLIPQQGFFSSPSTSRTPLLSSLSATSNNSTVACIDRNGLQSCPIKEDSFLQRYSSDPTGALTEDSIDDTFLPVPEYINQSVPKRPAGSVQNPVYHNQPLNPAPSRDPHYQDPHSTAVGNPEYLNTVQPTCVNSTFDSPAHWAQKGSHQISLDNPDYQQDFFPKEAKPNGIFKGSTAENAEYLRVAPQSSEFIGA

SMILES	IC50 [1]	IC50 [3]	IC50 [4]	IC50 [5]	IC50 [2]
Cc1ccc(Nc2ncnn3ccc(C)c23)cc1O	270 nM	98 nM	60 nM	340 nM	> 10000 nM
Cc1ccc2c(Nc3ccc(F)c(Cl)c3)ncnn12	> 2500 nM	> 2500 nM	> 2000 nM	3250 nM	> 10000 nM
Cc1cc2c(Nc3ccc(F)c(Cl)c3)ncnn2c1	509 nM	> 2500 nM	> 2000 nM	150 nM	1600 nM
Cc1ccn2ncnc(Nc3ccc(F)c(Cl)c3)c12	602 nM	> 2500 nM	> 10000 nM	100 nM	3060 nM
Cc1ccc(Nc2ncnn3c(C)ccc23)cc1O	101 nM	477 nM	> 10000 nM	29400 nM	> 10000 nM
Cc1ccc(Nc2ncnn3cccc23)cc1O	–	360 nM	1440 nM	510 nM	10000 nM

Further lines, with some results ahead:

IC50 [1]	IC50 [3]	IC50 [4]	IC50 [5]	SMILES	IC50 [2]
–	310 nM	20 nM	200 nM	Cc1ccc(Nc2ncnn3cc(C)c(C)c23)cc1O	> 10000 nM
644 nM	213 nM	400 nM	650 nM	Cc1cc2c(Nc3ccc(C)c(O)c3)ncnn2c1	> 10000 nM
345 nM	> 2500 nM	> 10000 nM	110 nM	Fc1ccc(Nc2ncnn3cccc23)cc1Cl	1840 nM
